Assay [1] concerns POMC. Kind of assay: Hypothalamic POMC mRNA. The following applies: chicken. In kind it is in vivo. An outline of the steps:
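3-wk-old male chicks, randomized into four groups (N ≥ 3), given test peptide intravenously at 10, 50 or 100 ng/g BW, or PBS as control. Hypothalami collected 6, 12 and 24 h post-injection. EvaGreen qRT-PCR with melting-curve and agarose-gel specificity checks. mRNA normalised to β-actin and expressed as fold of PBS group. One-way ANOVA with Dunnett's test.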

The test system of assay [2] is human GALR2. The following applies: ref Kim et al., 2014, Cohen et al., 2020; cited from earlier work.
In assay [3] the test system is human GALR3. The following applies: ref Kim et al., 2014, Cohen et al., 2020; cited from earlier work.
The subject of assay [4] is zebrafish GALR2a. The following applies: ref Kim et al., 2014, Cohen et al., 2020; cited from earlier work.
Assay [5] relates to zebrafish GALR2b. The following applies: ref Kim et al., 2014, Cohen et al., 2020; cited from earlier work.
Assay [6] relates to tilapia GALR2a. Particulars: ref Kim et al., 2014, Cohen et al., 2020; cited from earlier work.
Assay [7] relates to tilapia GALR2b. Particulars: ref Kim et al., 2014, Cohen et al., 2020; cited from earlier work.
In assay [8] the test system is Xenopus GALR2b. The following applies: ref Kim et al., 2014, Cohen et al., 2020; cited from earlier work.
For assay [9], the system named is Xenopus GALR3. The following applies: ref Kim et al., 2014, Cohen et al., 2020; cited from earlier work.
Assay [10] deals with GALR1. Particulars: ref Kim et al., 2014, cited from earlier work.
The subject of assay [11] is mice. Particulars: cited from earlier work.
The subject of assay [12] is goldfish. Particulars: injection, ref Wong et al., 2013; cited from earlier work.
In assay [13] the test system is Siberian sturgeon. The following applies: ref Tian et al., 2020, cited from earlier work.
For assay [14] the following is noted: cited from earlier work.
Assay [15] deals with GALR2. The following applies: mouse; ref Lin et al., 2015; cited from earlier work.
For assay [16], the system named is luteinizing hormone (LH) release. The following applies: ewe; ref Lomet et al., 2020; cited from earlier work.
For assay [17], the system named is hypothalamic neuropeptides. The following applies: goldfish; ref Wong et al., 2013; cited from earlier work.
The subject of assay [18] is hypothalamic neuropeptides. Particulars: zebrafish; ref Zheng et al., 2017; cited from earlier work.
Assay [19] deals with hypothalamic neuropeptides. Particulars: mouse; ref Lv et al., 2020; cited from earlier work.
Assay [20] concerns hypothalamic neuropeptides. The following applies: orange-spotted grouper; ref Li et al., 2016; cited from earlier work.

Read-outs that look alike come from different tables or passages of the source.

As to “SPX: Spexin, novel neuropeptide; mature peptide with 14 amino acid residues, of various species in cited literature”, the “POMC mRNA level (in words)” value in assay [1] is recorded as “failed to change the mRNA level of POMC”. Besides, the receptor activation result in assay [2], in assay [3], in assay [4], in assay [5], in assay [6] and in assay [7] was “could activate” in each case. Moreover, the receptor activation entry in assay [8] was “could activate”; in [9] it was “could activate”; in assay [10] (GALR1, Cohen et al., 2020) it was “not GALR1”. For the same substance, the “activation of GALR1” value in assay [10] is reported as “incompetent in activating GALR1”. Moreover, the feeding result is “feeding inhibition” in [11] (intraperitoneal (IP) injection, ref Lv et al., 2020, Wong et al., 2021b) and “feeding inhibition” in assay [13] (intraperitoneal (IP) injection). In assay [11] (peripheral, ref Lv et al., 2020), the feed intake entry is recorded as “suppresses feed intake”. Moreover, the feed consumption result in [12] and in assay [13] (injection) was “observably decreased” in each case. Also, the body weight result in assay [14] (rodents with diet-induced obesity, ref Walewski et al., 2014) is reported as “lose weight”; in [14] (rodents, ref Kolodziejski et al., 2021) it was “weight loss”. For the same substance, in [15], the “bowel movement via SPX-dependent GALR2 activation” value is listed as “could enhance bowel movement”. Further, the “basal and KISS-induced luteinizing hormone (LH) release” value in [16] is recorded as “does not impact”. Also, the POMC expression entry in [17], in [18] and in [20] was “could elevate POMC expression” in each case. In assay [19], the “POMC mRNA level” value is “failed to change the mRNA level of POMC”.

These data come from article PMC9673105 (Poultry Science, 2022).
